Only some compounds are listed: those with a hit (about 2.8% of all), similar ones and a draw of the others.
RBBP9 inh: blocks human serine hydrolase RBBP9 | O75884 | 0.2% of 220,000 active | recombinant RBBP9, FP-Rh probe fluorescence polarization | inhibition, % at 7.94 µM;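 active means inhibition above the campaign mean of all tested compounds plus 3 SD, cut at about 14% in these data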
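System: RBBP9 protein / Buffer or medium: Tris/NaCl buffer pH 8.0 with 0.1% Pluronic / Probe or stimulus: Serine-hydrolase probe FP-Rh, 375 nM pre-mixing / Dosing: 7.94 µM single dose, 0.794% DMSO / Times: enzyme-compound preincubation 30 min, then probe labeling 45 min, 25 °C / Technique: fluorescence polarization (mP), excitation 525 nm, emission 598 nm / Replication: singlicate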
14-3-3 Bad inh: disrupts binding of bovine 14-3-3 zeta to phospho-Bad peptide | P63103 | TR-FRET 14-3-3zeta/Dy647-pBad peptide displacement, 1 h | inhibition, % at 21.7 µM | 0.71% of 220,000 active | AID 781;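 active means inhibition above about 70%, limit read from the data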
Wee1 stabilizer: blocks degradation of human Wee1 kinase | reporter increase, % at 5 µM | P30291 | HeLa Luc-Wee1K328M stability, luciferase luminescence; 100% = proteasome inhibitor MG132 effect | 1.2% of 220,000 active | AID 1321;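 active means activation above the mean of all tested compounds plus 3 SD, set per screening run, cut at about 8.8% in these data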;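 further: cells exposed to compound for 20 h before luminescence read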
NCF1 inh: inhibitors of human p47phox binding; 0.53% of 220,000 active; p47phox/p22phox peptide binding, fluorescence polarization, 2 h; P14598; inhibition, % at 24.7 µM
Target sequence (P14598 whole entry, looked up): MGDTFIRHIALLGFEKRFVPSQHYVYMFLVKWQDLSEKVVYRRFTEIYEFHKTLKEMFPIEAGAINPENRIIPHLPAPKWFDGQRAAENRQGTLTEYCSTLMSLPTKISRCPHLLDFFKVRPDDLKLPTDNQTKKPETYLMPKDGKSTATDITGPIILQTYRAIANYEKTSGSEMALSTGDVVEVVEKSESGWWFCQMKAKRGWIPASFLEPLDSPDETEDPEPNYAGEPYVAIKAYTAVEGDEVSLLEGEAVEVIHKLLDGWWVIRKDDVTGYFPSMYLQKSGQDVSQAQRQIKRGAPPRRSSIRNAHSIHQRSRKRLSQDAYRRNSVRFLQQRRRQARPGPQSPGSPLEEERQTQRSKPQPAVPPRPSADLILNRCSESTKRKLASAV
eIF4E 4G PPI: blocks eIF4E binding to eIF4G | 0.37% of 220,000 active | TR-FRET eIF4E-eIF4GI(517-606) binding, 2 h | AID 782 | P63073+Q04637 | inhibition, % at 21.7 µM
Wee1 stab conf: human Wee1 degradation inhibition, confirmation; shares compounds with Wee1 stabilizer; HeLa Luc-Wee1K328M degradation, luminescence; vehicle 0%, proteasome-blocked wells 100%; activation, % at 5 µM; 4% of 1,100 active; AID 1410; in the data active means activation above about 8.9%
A number is an active result; – = inactive; · = no result shown.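 How the source made its calls, unless noted: active means inhibition above about 30% (limit read from the data); inactive means the rest.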

SMILES	RBBP9 inh	14-3-3 Bad inh	Wee1 stabilizer	NCF1 inh	eIF4E 4G PPI	Wee1 stab conf
CC1CCN(Cc2c(C(=O)O)nnn2-c2nonc2N)CC1	–	–	–	–	–	·
Cc1cccn2c(CN(C)CCC3CCCCO3)c(C(=O)N3CCCCC3)nc12 (stereo unspecified)	–	–	–	–	–	·
Cc1nc2sc(C(c3ccc(C(C)C)cc3)N3CCN(CCO)CC3)c(O)n2n1 (stereo unspecified)	–	–	24	–	–	–
O=C(O)CC1(CC(=O)Nc2ccc(Cl)cc2C(=O)c2ccccc2)CCCC1	–	–	–	–	–	·
O=C(O)Cc1ccc(NC(=O)CCN2C(=O)c3ccc([N+](=O)[O-])cc3C2=O)cc1	–	–	15	–	–	–
COCCn1cc(C(=O)NCCCN2CCC(C)CC2)c2c3ccccc3n(C)c2c1=O	–	·	14	–	·	–
O=C(NCC1CCCO1)Nc1cccc(Cl)c1 (stereo unspecified)	–	–	–	–	–	·
CC(C)(C)NC(=O)CSc1nc2[nH]ncc2c(=O)[nH]1	–	–	–	–	–	·
CCNC(=S)N1CCN(S(=O)(=O)c2ccc(C)c(C)c2)CC1	–	–	–	–	–	·
COC(=O)c1c(C)c[nH]c1C	–	–	–	–	–	·
CC(C)NS(=O)(=O)c1ccc(OCC(=O)N2CCc3ccccc3C2)cc1	–	–	13	–	–	–
COc1ccc(CNCCC2(Cc3ccccc3)CC(C)N(C)CC2C)cc1OC (stereo unspecified)	–	–	17	–	–	–
Cc1cc(N2CCCC2)nc(N2C3CCC2CC(O)(c2ccc(F)cc2)C3)n1 (stereo unspecified)	–	–	16	–	–	–
CC(/C=C1\SC(=S)N(CCC(=O)Nc2nc(C)cs2)C1=O)=C\c1ccccc1	–	–	–	–	–	·
COc1ccc(NC(=O)CSCC(=O)NCCc2ccccn2)cc1	–	–	16	–	–	–
O=C(NC(=S)Nc1ccc2c(c1)OCCO2)c1cccc2ccccc12	–	–	12	–	–	–
CCOC(=O)CSc1nc2cc(C(F)(F)F)cnc2n1C	–	–	11	–	–	–
CC(C)C(NC(=O)c1ccc(C(C)(C)C)cc1)C(=O)NCC(c1ccccc1)N(C)C (stereo unspecified)	–	–	–	–	–	·
Cc1cc(C)nc(NS(=O)(=O)c2ccc(N/C=C/C(=O)c3ccc(Cl)cc3)cc2)n1	–	–	14	–	–	–
CCCCN(C(=O)c1ccc2c(c1)OCO2)c1ccccc1	–	–	14	–	–	–
CC(O)CNc1ccc([N+](=O)[O-])cc1S(=O)(=O)N1CCOCC1 (stereo unspecified)	–	–	–	–	–	·
C/C(=N/NS(=O)(=O)c1ccc(C)cc1)c1cccc(NC(=O)c2cccc(Cl)c2)c1	–	–	–	–	–	·
COc1cc(C2=NOC(C(=O)NCc3cccs3)C2)cc(OC)c1OC (stereo unspecified)	–	–	11	–	–	15
NC(=O)NNC1=Nc2cccc3cccc1c23	–	–	–	–	–	·
O=c1[nH]c2ccc(S(=O)(=O)N3CCN(c4ccc(F)cc4)CC3)cc2o1	–	–	–	–	–	·
SMILES	RBBP9 inh	14-3-3 Bad inh	Wee1 stabilizer	NCF1 inh	eIF4E 4G PPI	Wee1 stab conf
Cc1ccc(NC(=O)CCC(=O)c2cccs2)c(O)c1	–	–	15	–	–	–
O=C(Cn1cc2c(n1)CCCC2)N1CCc2ccccc21	–	–	–	–	–	·
O=C(NC(=S)Nc1ccc2c(c1)OCCO2)c1cccc(Br)c1	–	–	–	–	–	·
CC1CCCCN1C(=O)CSc1nnc(-c2c[nH]c3ccccc23)o1 (stereo unspecified)	–	–	13	–	–	–
CCOC(=O)c1ccccc1NC(=O)CN(c1ccc(OCC)cc1)S(C)(=O)=O	–	–	12	–	–	–
O=C(Cn1cnc2ccccc2c1=O)Nc1ccc2c(c1)OCCO2	–	–	11	–	–	–
O=C(NCC1COc2ccccc2O1)c1ccc(NC(=O)C(c2ccccc2)c2ccccc2)cc1 (stereo unspecified)	–	–	–	–	–	·
COc1ccc(C)cc1NC(=O)C(NC(=O)c1cc(OC)c(OC)c(OC)c1)C(C)C (stereo unspecified)	–	–	–	–	–	·
CC1c2ccsc2CCN1C(=O)NC(=O)c1ccc(Cl)cc1 (stereo unspecified)	–	–	14	–	–	–
CCOC(=O)c1c(Nc2ccccc2OCCOC)n[nH]c1C	–	–	11	–	–	–
Cc1cccc(C)c1NC(=S)NCc1ccncc1	–	–	–	–	–	·
O=C(CN1CCc2ccccc21)NN1CC(=O)N(c2ccccc2)CC1=O	–	–	–	–	–	·
COc1ccc(Cl)cc1-c1nc(SCC(=O)N(C)CCC#N)n[nH]1	–	–	–	–	–	·

Assay outcomes (PubChem)
